Experimental data taken from ChEMBL document CHEMBL1125314, “Synthesis and evaluation of 2-pyridinone derivatives as HIV-1 specific reverse transcriptase inhibitors. 1. Phthalimidoalkyl and -alkylamino analogues” (J Med Chem, 1992).

Tests used:
[1] = biological target: Human immunodeficiency virus type 1 reverse transcriptase (Human immunodeficiency virus 1, UniProt Q72547); assay: Inhibition of HIV-1 reverse transcriptase.
[2] = The compound was tested for hydrolysis rate at pH 8.2; format: ADME; details: buffer
Procedure, shortened: (§1)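 Aqueous hydrolysis of the (aminomethyl)phthalimides followed at pH 7, 8.2 (the pH used for the RT enzyme measurements) and 9.0. Results are expressed as the observed rate constant k_obs in units of 10⁻³ min⁻¹.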

[3] = The compound was tested for hydrolysis rate at pH 9; format: ADME; details: buffer; procedure, shortened: as §1
[4] = The compound was tested for hydrolysis rate at pH 7; format: ADME; details: buffer; procedure, shortened: as §1

SMILES | IC50 [1] [µM] | k obs [2] [min⁻¹] | k obs [3] [min⁻¹] | k obs [4] [min⁻¹]
CCC1=C(C)NC(OC)C(C(O)CN2C(=O)c3ccccc3C2=O)=C1 (stereo not given) | > 300 |  |  | 
CCc1cc(C(=O)CN2C(=O)c3ccccc3C2=O)c(=O)[nH]c1C | > 300 |  |  | 
CCc1cc(NCCCN2C(=O)c3ccccc3C2=O)c(=O)[nH]c1C | 190 |  |  | 
CCC1=C(C)NC(OC)C(C(=O)CN2C(=O)c3ccccc3C2=O)=C1 (stereo not given) | > 300 |  |  | 
O=C1c2ccccc2C(=O)N1CNc1cc2c(nc1O)CCCC2 | 3.7 | 0.013 | 0.03678 | 0.00777
CCc1nc(O)c(NCN2C(=O)c3ccccc3C2=O)cc1C | 0.887 | 0.01001 | 0.03627 | 0.00722
CCc1cc(NCCN2C(=O)c3ccccc3C2=O)c(=O)[nH]c1C | 45 |  |  | 
CCC1=C(C)NC(OC)C(CCN2C(=O)c3ccccc3C2=O)=C1 (stereo not given) | 6.2 |  |  | 
CCC1=C(C)NC(OC)C(CCCN2C(=O)c3ccccc3C2=O)=C1 (stereo not given) | > 300 |  |  | 
O=C1c2ccccc2C(=O)N1CNc1cccnc1O | 1.66 | 0.0039 | 0.02417 | 0.00085
CCc1cc(NCN2C(=O)c3ccccc3C2=O)c(O)nc1C |  | 0.0101 | 0.0243 | 0.00624
CCC1=C(C)NC(OC)C(CN2C(=O)c3ccccc3C2=O)=C1 (stereo not given) | 16 |  |  | 
O=C1c2ccccc2C(=O)N1CCc1cccnc1O | > 300 |  |  | 
CCCCc1cc(NCN2C(=O)c3ccccc3C2=O)c(O)nc1C | 0.128 |  |  | 
CCc1cc(C(O)CN2C(=O)c3ccccc3C2=O)c(O)nc1C (stereo not given) | > 300 |  |  | 
Cc1cc(NCN2C(=O)c3ccccc3C2=O)c(O)nc1C | 0.218 |  |  | 
CCc1cc(CN2C(=O)c3ccccc3C2=O)c(=O)[nH]c1C | 26.5 |  |  | 
CCc1cc(/C=C/N2C(=O)c3ccccc3C2=O)c(=O)[nH]c1C | 54 |  |  | 
CCCc1cc(NCN2C(=O)c3ccccc3C2=O)c(=O)[nH]c1C | 0.058 |  |  | 
Cc1ccc(NCN2C(=O)c3ccccc3C2=O)c(=O)[nH]1 | 8.1 | 0.0073 | 0.027 | 0.00424
CCc1cc(CCCN2C(=O)c3ccccc3C2=O)c(O)nc1C | 210 |  |  | 
